ChEMBL document CHEMBL1158484 (J Med Chem, 2009)
The source made the active and inactive calls. The rule behind the calls is not given here.

What was measured:
[1] = Selectivity index, ratio of IC50 for rat L6 cells to IC50 for axenic amastigotes of Leishmania donovani MHOM/SD/62/1S-CL2D; type: toxicity, cell-based; settings: read-out: Ratio IC50
Method in brief: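 Ratio of L6 IC50 to L. donovani IC50. L6: 4000 cells in RPMI 1640 with 10% FBS, 70 h at 37 °C, then Alamar blue 2–3 h, fluorescence 536/588 nm. Leishmania: 6×10^4 axenic amastigotes per well, 2-fold dilutions, 72 h at 37 °C in 5% CO2, tetrazolium CellTiter read at 490 nm. IC50 from a four-parameter dose–response fit.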

[2] = tested on: Trypanosoma brucei rhodesiense; test: Antitrypanosomal activity against bloodstream Trypanosoma brucei rhodesiense STIB900 after 70 hrs by alamar blue assay; type: functional, organism-based; settings: STIB900, 70 h
Method in brief: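 Bloodstream forms, 2000 per well, in supplemented MEM with Earle's salts (0.2 mM 2-mercaptoethanol, 1 mM pyruvate, 0.5 mM hypoxanthine, 15% heat-inactivated horse serum). Serial dilutions, 70 h at 37 °C, 5% CO2. IC50 from sigmoidal curves; two independent runs in duplicate. DMSO ≤1%.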

L6 = test: Cytotoxicity against rat L6 cells after 70 hrs by alamar blue assay; type: cell-based; settings: L6, 70 h
Leishmania donovani [3] = test: Antileishmanial activity against axenic amastigotes of Leishmania donovani MHOM/SD/62/1S-CL2D after 72 hrs; type: functional, organism-based
Method in brief: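 Axenic amastigotes (adapted from promastigotes), 6×10^4 per well, amastigote medium, 37 °C. 2-fold compound dilutions; 72 h at 37 °C, humidified 5% CO2. Growth read by tetrazolium CellTiter absorbance at 490 nm several hours after reagent addition. IC50 from four-parameter dose–response fit. DMSO ≤1%.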

[4] = Selectivity index, ratio of IC50 for rat L6 cells to IC50 for chloroquine-resistant Plasmodium falciparum K1; type: toxicity, cell-based; settings: read-out: Ratio IC50
Method in brief: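 Ratio of L6 IC50 to P. falciparum K1 IC50. L6: 4000 cells, 70 h at 37 °C, Alamar blue fluorescence. Parasites: infected human erythrocytes (1.25% hematocrit, 0.3% parasitemia) in low-O2 gas for 48 h, then [3H]-hypoxanthine for 24 h, uptake counted. Sigmoidal IC50s, two independent runs in duplicate.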

[5] = Selectivity index, ratio of IC50 for rat L6 cells to IC50 for bloodstream Trypanosoma brucei rhodesiense STIB900; type: toxicity, cell-based; settings: read-out: Ratio IC50
Plasmodium falciparum = test: Antiplasmodial activity after 48 hrs against chloroquine-resistant Plasmodium falciparum K1 infected human erythrocytes by [3H]hypoxanthine uptake; type: functional, organism-based
[6] = tested on: Trypanosoma brucei rhodesiense; test: Antitrypanosomal activity against bloodstream Trypanosoma brucei rhodesiense STIB900 infected in NMRI mouse assessed as parasite free mouse survival at 5 mg/kg, ip administered for 4 consecutive days from day 3 to 6 postinfection measured up to 60 days; type: functional, organism-based; design: dose 5 mg/kg
Method in brief: (§1)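 Female NMRI mice infected ip with 2×10^4 STIB900 bloodstream forms; groups of four dosed on 4 consecutive days, days 3-6 postinfection. Compounds in DMSO diluted with water to 10% DMSO. Untreated infected controls. Tail-blood parasitemia followed to day 60; surviving aparasitemic mice at day 60 scored cured; mean survival time recorded.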

[7] = tested on: Trypanosoma brucei rhodesiense; test: Antitrypanosomal activity against bloodstream Trypanosoma brucei rhodesiense STIB900 infected in NMRI mouse assessed as survival rate at 5 mg/kg, ip administered 4 consecutive days from day 3 to 6 postinfection; type: functional; settings: route intraperitoneal
Method in brief: (§2)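 Female NMRI mice infected ip with 2×10^4 STIB900 bloodstream forms. Groups of four treated on days 3–6 postinfection. Compounds in DMSO diluted with water to a final 10% DMSO. Untreated infected controls. Tail blood checked for parasitemia to day 60. Surviving aparasitemic mice at day 60 scored cured; mean survival time in days from recorded deaths.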

[8] = tested on: Trypanosoma brucei rhodesiense; test: Antitrypanosomal activity against bloodstream Trypanosoma brucei rhodesiense STIB900 infected in NMRI mouse assessed as survival rate at 25 mg/kg, po administered 4 consecutive days from day 3 to 6 postinfection; type: functional; method in brief: as §2
[9] = tested on: Trypanosoma brucei rhodesiense; test: Antitrypanosomal activity against bloodstream Trypanosoma brucei rhodesiense STIB900 infected in NMRI mouse assessed as parasite free mouse survival at 25 mg/kg, po administered for 4 consecutive days from day 3 to 6 postinfection measured up to 60 days; type: functional, organism-based; design: dose 25 mg/kg; method in brief: as §1
[10] = tested on: Trypanosoma brucei brucei; test: Antitrypanosomal activity against second-stage Trypanosoma brucei brucei GVR35 infected in african sleeping sickness CNS mouse model; type: functional, organism-based
Leishmania donovani [11] = test: Ratio of compound IC50 to pentamidine IC50 for Leishmania donovani MHOM/SD/62/1S-CL2D; type: functional
[12] = tested on: Trypanosoma brucei rhodesiense; test: Ratio compound IC50 to pentamidine IC50 for Trypanosoma brucei rhodesiense STIB900; type: functional
[13] = tested on: Trypanosoma brucei rhodesiense; test: Antitrypanosomal activity against bloodstream Trypanosoma brucei rhodesiense STIB900 infected in NMRI mouse assessed as survival rate at 100 mg/kg, po administered 4 consecutive days from day 3 to 6 postinfection; type: functional; method in brief: as §2
[14] = tested on: Trypanosoma brucei rhodesiense; test: Antitrypanosomal activity against bloodstream Trypanosoma brucei rhodesiense STIB900 infected in NMRI mouse assessed as parasite free mouse survival at 100 mg/kg, po administered for 4 consecutive days from day 3 to 6 postinfection measured up to 60 days; type: functional, organism-based; design: dose 100 mg/kg
[15] = tested on: Trypanosoma brucei rhodesiense; test: Antitrypanosomal activity against bloodstream Trypanosoma brucei rhodesiense STIB900 infected in NMRI mouse assessed as survival rate at 2 mg/kg, ip administered 4 consecutive days from day 3 to 6 postinfection; type: functional; settings: route intraperitoneal; method in brief: as §2
[16] = tested on: Trypanosoma brucei rhodesiense; test: Antitrypanosomal activity against bloodstream Trypanosoma brucei rhodesiense STIB900 infected in NMRI mouse assessed as parasite free mouse survival at 2 mg/kg, ip administered for 4 consecutive days from day 3 to 6 postinfection measured up to 60 days; type: functional, organism-based; design: dose 2 mg/kg; method in brief: as §2
[17] = tested on: Trypanosoma brucei rhodesiense; test: Antitrypanosomal activity against bloodstream Trypanosoma brucei rhodesiense STIB900 infected in NMRI mouse assessed as survival rate at 1 mg/kg, ip administered 4 consecutive days from day 3 to 6 postinfection; type: functional; settings: route intraperitoneal; method in brief: as §2

SMILES	selectivity ratio [1]	IC50 [2] [µM]	IC50 (L6) [µM]	IC50 (Leishmania donovani [3]) [µM]	selectivity ratio [4]	selectivity ratio [5]	IC50 (Plasmodium falciparum) [µM]	Activity [6]	Survival [7] [days]	Survival [8] [days]	Activity [9]	Activity [10]	Ratio IC50 (Leishmania donovani [11])	Ratio IC50 [12]	Survival [13] [days]	Activity [14]	Survival [15] [days]	Activity [16]	Survival [17] [days]
c1cc(OCCCCCOc2ccnc(C3=NCCN3)c2)cc(C2=NCCN2)n1	< 1	12.5	80.8	> 100	19	6	4.26	–	–	–	–	–	–	–	–	–	–	–	–
CC(C)NC(=N)c1ccc(OCCCCCOc2ccc(C(=N)NC(C)C)nc2)cn1	25	0.034	148	6	24700	4350	0.006	inactive	18.5	–	–	–	–	–	–	–	–	–	–
N/C(=N\O)c1cccc(OCCCCCOc2cccc(/C(N)=N/O)n2)n1	1	19	52.2	> 50	5	3	10.5	–	–	–	–	–	–	–	–	–	–	–	–
N/C(=N/O)c1ccc(OCCCCCOc2ccc(/C(N)=N\O)nc2)cn1	< 2	108	166	> 100	< 16	2	> 10.7	–	–	>60	Active	inactive	–	–	–	–	–	–	–
CC(C)NC(=N)c1cc(OCCCCCOc2ccnc(C(=N)NC(C)C)c2)ccn1	2	1.7	> 155	> 100	> 117	> 91	1.33	–	–	–	–	–	–	–	–	–	–	–	–
c1cc(OCCCCCOc2ccc(C3=NCCN3)cn2)ncc1C1=NCCN1	1	1.42	111	> 100	60	78	1.86	–	–	–	–	–	–	–	–	–	–	–	–
CO/N=C(\N)c1ccc(OCCCCCOc2ccc(/C(N)=N\OC)cn2)nc1	2	25.9	> 185	> 100	> 83	> 7	2.24	–	–	–	–	–	–	–	–	–	–	–	–
c1cc(C2=NCCN2)ncc1OCCCCCOc1ccc(C2=NCCN2)nc1	2	0.17	82.3	36	2290	484	0.036	inactive	12.75	–	–	–	–	–	–	–	–	–	–
N=C(N)c1ccc(OCCCCCOc2ccc(C(=N)N)nc2)cn1	11	0.001	4.9	0.47	544	4900	0.009	–	>36	–	–	–	4	3	–	–	–	–	–
N=C(N)c1cccc(OCCCCCOc2cccc(C(=N)N)n2)n1	28	0.019	114	4.1	4220	6000	0.027	inactive	22.5	–	–	–	–	–	–	–	–	–	–
CC(C)NC(=N)c1ccc(OCCCCCOc2ccc(C(=N)NC(C)C)cn2)nc1	2	0.276	> 155	> 100	> 605	> 562	0.256	–	–	–	–	–	–	–	–	–	–	–	–
c1cc(OCCCCCOc2cccc(C3=NCCN3)n2)nc(C2=NCCN2)c1	< 1	3.07	14.6	24	26	5	0.568	–	–	–	–	–	–	–	–	–	–	–	–
N=C(N)c1ccc(OCCCCCOc2ccc(C(=N)N)cn2)nc1	4	0.07	137	39	416	1960	0.329	inactive	17.75	–	–	–	–	–	–	–	–	–	–
CO/N=C(/N)c1ccc(OCCCCCOc2ccc(/C(N)=N\OC)nc2)cn1	< 1	51.2	39.4	> 50	11	< 1	3.5	–	–	19.5	inactive	–	–	–	–	–	–	–	–
N=C(N)c1cc(OCCCCCOc2ccnc(C(=N)N)c2)ccn1	2	0.051	59.3	38	3710	1160	0.016	inactive	14	–	–	–	–	–	–	–	–	–	–
CO/N=C(\N)c1cc(OCCCCCOc2ccnc(/C(N)=N/OC)c2)ccn1	1	18.2	138	> 100	< 69	8	> 2	–	–	–	–	–	–	–	11.75	inactive	–	–	–
N/C(=N\O)c1ccc(OCCCCCOc2ccc(/C(N)=N\O)cn2)nc1	< 1	27.4	16.4	> 100	3	< 1	6.5	–	–	8.75	inactive	–	–	–	–	–	–	–	–
N=C(N)c1ccc(OCCCCCOc2ccc(C(=N)N)cc2)cc1 [PENTAMIDINE]	–	–	–	–	–	–	–	–	>45	–	–	–	–	–	–	–	–	–	–
N/C(=N\O)c1cc(OCCCCCOc2ccnc(/C(N)=N/O)c2)ccn1	4	12	159	45	< 76	13	> 2.1	–	–	–	–	–	–	–	14.25	inactive	–	–	–
Nc1nc(N)nc(Nc2ccc([As]3SCC(CO)S3)cc2)n1 (centres undefined) [MELARSOPROL]	–	–	–	–	–	–	–	–	–	–	–	–	–	–	–	–	>60	Active	>51.5
